Measurements from different studies.
Target: Vascular endothelial growth factor receptor 2 (KDR, Homo sapiens, UniProt P35968)

N#Cc1ccc(NC(=O)Nc2ccccc2)cc1
remaining binding (cell-free assay, competition with immobilised ligand; 25 µM): 96%

C[C@@H]1O[C@@H](O[C@H]2[C@H](Oc3cc(O)c4c(=O)cc(-c5ccc(O)cc5)oc4c3)O[C@H](CO)[C@@H](O)[C@@H]2O)[C@H](O)[C@H](O)[C@H]1O
inhibition (enzyme activity, inhibitor, TR-FRET; 40 µM): 8.3%

C#Cc1cnc(Nc2ccnc(CO)c2)nc1Nc1ccccc1S(C)(=O)=NC#N (stereo not shown)
remaining signal (cell-free assay; 1 µM): 41%

O=C(O)[C@H]1O[C@@H](Oc2cc(O)c3c(=O)cc(-c4ccc(O)c(O)c4)oc3c2)[C@H](O)[C@@H](O)[C@@H]1O
inhibition (enzyme activity, inhibitor, TR-FRET; 40 µM): 83.9%

Cc1ccc(NC(=O)c2ccnc(C(F)(F)F)c2)cc1-c1cc(OCCO)nc(N2CCOCC2)c1
remaining binding (binding, competition with immobilised ligand; 1 µM): 85%

CC#CC(=O)N1CCC[C@H]1c1nc(-c2ccc(C(=O)Nc3ccccn3)cc2)c2c(N)nccn12
inhibition (enzyme activity, inhibitor; 1 µM): 0%

CCCCC(=O)Nc1ccc(-c2ccc3ncn(CCC)c(=O)c3c2)cn1
remaining binding (binding, competition with immobilised ligand; 0.5 µM): 95%

COc1ccc2oc(-c3ccc4nc(N)oc4c3)c/c(=N\c3ccccc3NC(=O)CCN)c2c1
remaining binding (binding; 1 µM): 103%

CO[C@@H]1[C@H](N(C)C(=O)c2ccccc2)C[C@H]2O[C@]1(C)n1c3ccccc3c3c4c(c5c6ccccc6n2c5c31)C(=O)NC4
inhibition (enzyme activity, inhibitor; 1 µM): 67%

COc1ccc2[nH]c3c4[nH]c5ccc(OC)cc5c4c4c(c3c2c1)C(=O)NC4=O
remaining binding (binding, competition with immobilised ligand; 1 µM): 59%
